Laboratory results: ChEMBL document CHEMBL3232810, “Synthesis, biological evaluation and 3D-QSAR studies of new chalcone derivatives as inhibitors of human P-glycoprotein” (Bioorg Med Chem, 2014)

target: ATP-dependent translocase ABCB1 (Homo sapiens, UniProt P08183); assay: Inhibition of P-gp-mediated daunorubicin efflux in human CCRF-CEM/VCR1000 cells measured within 1 hr by FACS flow cytometry
Procedure, shortened: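 CCRF vcr1000 cells kept in RPMI 1640 with 10% FCS and 1000 ng/mL vincristine; vincristine washed out 1 week before use. Cells at 1×10⁶/mL were preloaded with daunorubicin (3 µmol/L final), 30 min, 37 °C. After pelleting they were resuspended in warm medium with inhibitor, eight concentrations (1:3 serial), top 20–200 µM. Aliquots at 0, 60, 120, 180 and 240 s went into ice-cold stop solution (5 µmol/L GPV31 final). Initial efflux rates came from linear regression, and IC50 from a Hill-equation fit of rate versus concentration.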

Sequence of ATP-dependent translocase ABCB1 (P08183 whole entry): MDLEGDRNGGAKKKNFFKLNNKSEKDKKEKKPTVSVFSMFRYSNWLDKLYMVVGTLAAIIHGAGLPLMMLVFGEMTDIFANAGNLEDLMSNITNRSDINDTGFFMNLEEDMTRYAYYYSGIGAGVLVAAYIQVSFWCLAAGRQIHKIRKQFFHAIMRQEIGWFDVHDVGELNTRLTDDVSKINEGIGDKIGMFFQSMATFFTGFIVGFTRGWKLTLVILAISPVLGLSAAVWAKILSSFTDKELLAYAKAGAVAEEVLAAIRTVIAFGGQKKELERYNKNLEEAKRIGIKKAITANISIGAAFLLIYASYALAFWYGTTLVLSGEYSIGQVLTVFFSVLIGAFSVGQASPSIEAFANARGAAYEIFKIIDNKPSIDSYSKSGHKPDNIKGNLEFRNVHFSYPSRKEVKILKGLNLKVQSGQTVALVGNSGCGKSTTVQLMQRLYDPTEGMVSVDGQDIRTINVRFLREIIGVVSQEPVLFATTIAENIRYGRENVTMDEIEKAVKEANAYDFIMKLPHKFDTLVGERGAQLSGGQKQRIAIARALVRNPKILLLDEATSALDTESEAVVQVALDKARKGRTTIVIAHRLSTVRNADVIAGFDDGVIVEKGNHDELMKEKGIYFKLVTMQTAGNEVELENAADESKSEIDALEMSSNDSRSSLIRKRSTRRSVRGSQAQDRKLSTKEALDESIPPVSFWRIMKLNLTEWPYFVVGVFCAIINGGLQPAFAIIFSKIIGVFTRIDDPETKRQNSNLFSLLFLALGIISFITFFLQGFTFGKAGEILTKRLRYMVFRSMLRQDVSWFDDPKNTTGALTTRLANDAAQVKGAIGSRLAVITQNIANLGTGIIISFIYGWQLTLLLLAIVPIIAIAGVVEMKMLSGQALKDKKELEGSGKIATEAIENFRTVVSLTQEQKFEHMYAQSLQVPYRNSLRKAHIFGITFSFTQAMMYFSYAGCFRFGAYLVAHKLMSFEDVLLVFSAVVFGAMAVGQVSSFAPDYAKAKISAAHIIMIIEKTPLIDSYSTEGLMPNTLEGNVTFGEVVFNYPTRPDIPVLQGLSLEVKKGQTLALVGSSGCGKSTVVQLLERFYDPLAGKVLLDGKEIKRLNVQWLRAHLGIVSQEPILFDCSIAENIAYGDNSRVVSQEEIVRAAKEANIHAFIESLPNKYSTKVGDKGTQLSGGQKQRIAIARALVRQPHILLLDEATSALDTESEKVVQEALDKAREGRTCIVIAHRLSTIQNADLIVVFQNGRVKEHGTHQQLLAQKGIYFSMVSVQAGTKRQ

SMILES | IC50 [nM]
COc1cc(C(=O)/C=C/c2cccc(/C=C/C(=O)c3cc(OC)c(OC)c(OC)c3)c2)cc(OC)c1OC | 120
COc1cc(C(=O)/C=C/c2ccc(C(=O)O)cc2)cc(OC)c1OC | 141000
COc1ccc(C(=O)/C=C/c2ccc(OC)c3ccccc23)cc1OC | 2750
COc1cc(/C=C/C(=O)c2cccc(C(=O)/C=C/c3cc(OC)c(OC)c(OC)c3)c2)cc(OC)c1OC | 140
COc1cc(C(=O)/C=C/c2ccccc2SC)cc(OC)c1OC | 650
COc1ccccc1/C=C/C=C/C(=O)c1cc(OC)c(O)c(OC)c1 | 12000
COc1ccc2c(c1)CC/C(=C\c1ccc3ccccc3c1)C2=O | 3550
COc1cc2c(cc1OC)C(=O)/C(=C/C=C/c1ccc(N(C)C)cc1)C2 | 40
COc1ccc(C(=O)/C=C/c2cccc(/C=C/C(=O)c3ccc(OC)c(OC)c3)c2)cc1OC | 140
COc1cc(/C=C/C=C2\Cc3ccc(OC)c(OC)c3C2=O)cc(OC)c1OC | 2630
COc1ccc2c(c1)C(=O)/C(=C/C=C/c1cc(OC)c(OC)c(OC)c1)C2 | 1150
COc1cc(/C=C/C=C/C(=O)c2cccc(C(=O)/C=C/C=C/c3cc(OC)c(OC)c(OC)c3)c2)cc(OC)c1OC | 60
COc1cc2c(cc1OC)C(=O)/C(=C/C=C/c1cc(OC)c(OC)c(OC)c1)CC2 | 140
COc1ccccc1C(=O)/C=C/c1c(C)cc(C)cc1C | 8510
COc1cc2c(cc1OC)C(=O)/C(=C/c1ccc(N(C)C)cc1)C2 | 130
COc1cc(C(=O)/C=C/C=C/c2ccccc2SC)cc(OC)c1OC | 870
COc1ccc2c(c1)CC/C(=C\C=C\c1cc(OC)c(OC)c(OC)c1)C2=O | 1740
COC(=O)C1=C(O)/C(=C/C=C/c2ccccc2OC)CCC1 | 20400
COc1ccccc1/C=C/C=C/C(=O)c1cc(OC)c(OC)c(OC)c1 | 1380
COc1ccc2c(c1)C/C(=C\C=C\c1ccccc1OC)C2=O | 3890
COc1cc(/C=C/C=C2\Cc3ccc(OC)c(OC)c3C2=O)ccc1O | 2330
